# Experiments:
# MT4 cells = conditions: MT4 cell cultures; colorimetric MTT cell viability assay
# Para-influenza-3 virus = assay: CPE reduction assay in Vero cells; format: cell-based, Parainfluenza-3 virus; conditions: read-out: Antiviral EC50, Para-influenza-3 virus
# Yellow Fever virus = assay: microbe, parasite or virus in culture; format: cell-based; conditions: read-out: Antiviral EC50, Yellow Fever virus
# Adeno virus-2 = assay: CPE reduction assay in HEL cells; format: cell-based; conditions: read-out: Antiviral EC50, Adeno virus-2
# [1] = test system: Aspergillus niger (NCIM 2191); assay: Agar disk diffusion, inhibition zone; format: cell-based; conditions: 100 µg/8 mm disc, triplicate, mean ± SD
# Procedure, shortened: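 For the fungal strain, discs soaked in test compound solution (DMSO stock diluted with distilled water) sat on seeded Mueller-Hinton agar. Clotrimazole was the reference. Incubation ran 48 h at 35 °C, in triplicate. Zone of growth inhibition recorded in mm as the mean diameter around each disc.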
# [2] = test system: Pseudomonas aeruginosa (MCCB 0035); assay: MIC, broth microdilution; format: cell-based; conditions: read-out: Minimum inhibitory concentration (MIC), PA
# Procedure, shortened: (§1)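 Broth microdilution per CLSI in Mueller-Hinton broth, using two-fold serial dilutions of test compound and reference drugs from 512 to 0.25. Bacterial broth cultures were grown 2-6 h to 0.5 McFarland turbidity, then diluted with sterile solution to the final inoculum. MIC is reported in µg/mL.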
# [3] = test system: Cryptococcus neoformans (ATCC 9011); assay: MIC, broth microdilution; format: cell-based; conditions: ATCC9011, read-out: Minimum inhibitory concentration (MIC), CN
# Procedure, shortened: (§2)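 Antifungal MICs by CLSI broth microdilution in Sabouraud liquid medium. Test compounds and standard drugs are serially diluted two-fold from 512 to 0.25. The fungal broth culture is grown 24 h at 35 °C to a 0.5 McFarland turbidity, then adjusted with sterile solution to the final inoculum.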
# [4] = test system: Escherichia coli (ATCC 8739); assay: MIC, broth microdilution; format: cell-based; conditions: ATCC8739, read-out: Minimum inhibitory concentration (MIC), EC
# Procedure, shortened: as §1
# [5] = test system: Aspergillus fumigatus (NCIM 2081); assay: Agar disk diffusion, inhibition zone; format: cell-based; conditions: 100 µg/8 mm disc, triplicate, mean ± SD
# [6] = test system: Salmonella typhimurium (NCIM-2501); assay: Agar disk diffusion, inhibition zone; format: cell-based; conditions: 100 µg/8 mm disc, triplicate, mean ± SD
# [7] = test system: Cryptococcus neoformans (ATCC 9011); assay: Agar disk diffusion, inhibition zone; format: cell-based; conditions: 100 µg/8 mm disc, triplicate, mean ± SD
# [8] = test system: Staphylococcus aureus (ATCC 29213); assay: MIC, broth microdilution; format: cell-based; conditions: ATCC29213, read-out: Minimum inhibitory concentration (MIC), SA
# Procedure, shortened: (§3)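 Antibacterial MICs by CLSI broth microdilution in Mueller-Hinton broth. Test compounds and standard drugs are serially diluted two-fold from 512 to 0.25. The bacterial broth culture is grown 2-6 h to a 0.5 McFarland turbidity, then adjusted with sterile solution to the final inoculum.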
# [9] = test system: Candida albicans (NCIM 2087); assay: Agar disk diffusion, inhibition zone; format: cell-based; conditions: 100 µg/8 mm disc, triplicate, mean ± SD
# [10] = test system: Klebsiella aerogenes (NCIM-2098); assay: Agar disk diffusion, inhibition zone; format: cell-based; conditions: 100 µg/8 mm disc, triplicate, mean ± SD
# [11] = test system: Lactobacillus casei (NCIM-2651); assay: Agar disk diffusion, inhibition zone; format: cell-based; conditions: 100 µg/8 mm disc, triplicate, mean ± SD
# [12] = test system: Aspergillus fumigatus (NCIM 2081); assay: MIC, broth microdilution; format: cell-based; conditions: NCIM2081, read-out: Minimum inhibitory concentration (MIC), AF
# Procedure, shortened: as §2
# [13] = test system: Aspergillus niger (NCIM 2191); assay: MIC, broth microdilution; format: cell-based; conditions: NCIM2191, read-out: Minimum inhibitory concentration (MIC), AN
# Procedure, shortened: as §2
# [14] = test system: Streptococcus pneumonia (ATCC 49619); assay: Agar disk diffusion, inhibition zone; format: cell-based; conditions: 100 µg/8 mm disc, triplicate, mean ± SD
# [15] = test system: Candida albicans (NCIM 2087); assay: MIC, broth microdilution; format: cell-based; conditions: NCIM2087, read-out: Minimum inhibitory concentration (MIC), CA
# Procedure, shortened: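 CLSI broth microdilution in Sabouraud liquid medium, with test compound two-fold serially diluted from 512 to 0.25. Fungal broth culture grown 24 h at 35 °C to 0.5 McFarland turbidity, then adjusted with sterile solution to a final […] inoculum. MIC expressed in µg/mL.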
# [16] = test system: Bacillus cereus (NCIM-2458); assay: Agar disk diffusion, inhibition zone; format: cell-based; conditions: 100 µg/8 mm disc, triplicate, mean ± SD
# [17] = test system: Klebsiella aerogenes (NCIM-2098); assay: MIC, broth microdilution; format: cell-based; conditions: NCIM2098, read-out: Minimum inhibitory concentration (MIC), KA
# Procedure, shortened: as §3
# [18] = test system: Bacillus cereus (NCIM-2458); assay: MIC, broth microdilution; format: cell-based; conditions: NCIM2458, read-out: Minimum inhibitory concentration (MIC), BC
# Procedure, shortened: as §1
# [19] = test system: Staphylococcus aureus (ATCC 29213); assay: Agar disk diffusion, inhibition zone; format: cell-based; conditions: 100 µg/8 mm disc, triplicate, mean ± SD
# Procedure, shortened: (§4)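 Agar disk diffusion on Mueller-Hinton agar plates seeded with a standard bacterial suspension. Test compound stock in DMSO, diluted with distilled water; 8 mm sterile filter-paper discs soaked in the solution. Ampicillin was the reference. Plates incubated at 35 °C for 24 h, in triplicate. Read-out is the average inhibition-zone diameter (mm) around each disc.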
# [20] = test system: Escherichia coli (ATCC 8739); assay: Agar disk diffusion, inhibition zone; format: cell-based; conditions: 100 µg/8 mm disc, triplicate, mean ± SD
# Procedure, shortened: as §4
# [21] = test system: Pseudomonas aeruginosa (MCCB 0035); assay: Agar disk diffusion, inhibition zone; format: cell-based; conditions: 100 µg/8 mm disc, triplicate, mean ± SD
molecule,measurement,setting,value
"O=c1[nH]cnc2c1ncn2[C@H]1CC[C@@H](CO)O1 [Didanosine, reference compound]",Minimum cytotoxic conc.,MT4 cells,>50 µM
"dextran sulfate [DS-10.000, reference compound]",EC50,Para-influenza-3 virus,> 100 µM
same,EC50,Yellow Fever virus,0.8 µM
same,Minimum cytotoxic conc.,Vero cells,>100 µM
"Cc1cn([C@H]2C[C@H](F)[C@@H](CO)O2)c(=O)[nH]c1=O [Alovudine, reference compound]",EC50,Adeno virus-2,1.4 µM
"Cc1ccc(C2SCC(=O)N2S(=O)(=O)c2ccc(C)cc2)cc1 (centres unmarked) [5t, 2-(4-Methylphenyl)-3-[(4-methylphenyl)sulfonyl]-1,3-thiazolidin-4-one]","Diameter of growth inhibition zone, AN",[1],9.5 ± 0.9 mm
same,MIC,[2],128 mg/L
same,MIC,[3],> 256 mg/L
same,MIC,[4],64 mg/L
same,"Diameter of growth inhibition zone, AF",[5],09 ± 1.5 mm
same,"Diameter of growth inhibition zone, ST",[6],07 ± 0.7 mm
same,"Diameter of growth inhibition zone, CN",[7],10 ± 0.9 mm
same,MIC,[8],64 mg/L
same,"Diameter of growth inhibition zone, CA",[9],9.8 ± 0.23 mm
same,"Diameter of growth inhibition zone, KA",[10],07 ± 0.6 mm
same,"Diameter of growth inhibition zone, LC",[11],08 ± 0.5 mm
same,MIC,[12],64 mg/L
same,MIC,[13],128 mg/L
same,"Diameter of growth inhibition zone, SP",[14],07 ± 0.7 mm
same,MIC,[15],128 mg/L
same,"Diameter of growth inhibition zone, BC",[16],07 ± 0.84 mm
same,MIC,[17],> 256 mg/L
same,MIC,[18],> 256 mg/L
same,"Diameter of growth inhibition zone, SA",[19],12 ± 1.9 mm
same,"Diameter of growth inhibition zone, EC",[20],12 ± 1.2 mm
same,"Diameter of growth inhibition zone, PA",[21],11 ± 0.65 mm
"Cc1cn([C@H]2C[C@H](N=[N+]=[N-])[C@@H](CO)O2)c(=O)[nH]c1=O [Azidothymidine, reference compound]",Minimum cytotoxic conc.,MT4 cells,>2 µM
"Nc1ccn([C@@H]2CS[C@H](CO)O2)c(=O)n1 [Lamivudine, reference compound]",Minimum cytotoxic conc.,MT4 cells,>20 µM
"Cc1ccnc2c1NC(=O)c1cccnc1N2C1CC1 [Nevirapine, reference compound]",Minimum cytotoxic conc.,MT4 cells,>4 µM
"Cc1ccc(S(=O)(=O)N2C(=O)CSC2c2cccc(C)c2)cc1 (centres unmarked) [5s, 2-(3-Methylphenyl)-3-[(4-methylphenyl)sulfonyl]-1,3-thiazolidin-4-one]","Diameter of growth inhibition zone, AN",[1],9.6 ± 0.63 mm
same,MIC,[2],64 mg/L
same,MIC,[3],128 mg/L
same,MIC,[4],16 mg/L
same,"Diameter of growth inhibition zone, AF",[5],9.2 ± 1.5 mm
same,"Diameter of growth inhibition zone, ST",[6],10 ± 0.4 mm
same,"Diameter of growth inhibition zone, CN",[7],9 ± 0.5 mm
same,MIC,[8],128 mg/L
same,"Diameter of growth inhibition zone, CA",[9],10 ± 1.1 mm
same,"Diameter of growth inhibition zone, KA",[10],08 ± 1.3 mm
same,"Diameter of growth inhibition zone, LC",[11],10 ± 0.6 mm
same,MIC,[12],64 mg/L
same,MIC,[13],128 mg/L
same,"Diameter of growth inhibition zone, SP",[14],08 ± 0.4 mm
same,MIC,[15],64 mg/L
same,"Diameter of growth inhibition zone, BC",[16],10 ± 0.2 mm
same,MIC,[17],128 mg/L
same,MIC,[18],64 mg/L
same,"Diameter of growth inhibition zone, SA",[19],13 ± 1.5 mm
same,"Diameter of growth inhibition zone, EC",[20],17 ± 1.5 mm
same,"Diameter of growth inhibition zone, PA",[21],15 ± 0.32 mm
